Results: ChEMBL document CHEMBL1129681, “Synthesis, absolute configuration, and biological profile of the enantiomers of trans-[2-(2,6-dimethoxyphenoxy)ethyl] [(3-p-tolyl-2,3-dihydro-1,4-benzodioxin-2-yl)methyl]amine (mephendioxan), a potent competitive alpha 1A-adrenoreceptor antagonist” (J Med Chem, 1996)

What was measured:
[1] = target: T1, Adrenergic receptor alpha-2 (Rattus norvegicus, UniProt P22086+P19328+P22909); experiment: (§1) Binding affinity towards Alpha-2 adrenergic receptor in rat cerebral cortex using [3H]rauwolscine as radioligand; assay type: tissue-based
T1 sequence (P22086 whole entry): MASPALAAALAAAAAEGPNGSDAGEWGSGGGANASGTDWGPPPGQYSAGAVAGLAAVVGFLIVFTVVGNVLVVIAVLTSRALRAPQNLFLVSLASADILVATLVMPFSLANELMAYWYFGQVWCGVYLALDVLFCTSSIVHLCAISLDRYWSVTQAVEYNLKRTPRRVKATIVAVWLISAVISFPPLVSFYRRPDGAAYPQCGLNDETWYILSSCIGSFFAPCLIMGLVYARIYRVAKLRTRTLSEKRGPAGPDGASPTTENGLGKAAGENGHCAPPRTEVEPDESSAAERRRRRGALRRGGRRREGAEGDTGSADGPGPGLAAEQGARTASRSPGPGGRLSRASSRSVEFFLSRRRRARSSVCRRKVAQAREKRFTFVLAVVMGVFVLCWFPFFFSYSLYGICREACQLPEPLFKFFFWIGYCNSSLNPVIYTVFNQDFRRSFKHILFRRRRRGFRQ
T1 sequence (P19328 whole entry): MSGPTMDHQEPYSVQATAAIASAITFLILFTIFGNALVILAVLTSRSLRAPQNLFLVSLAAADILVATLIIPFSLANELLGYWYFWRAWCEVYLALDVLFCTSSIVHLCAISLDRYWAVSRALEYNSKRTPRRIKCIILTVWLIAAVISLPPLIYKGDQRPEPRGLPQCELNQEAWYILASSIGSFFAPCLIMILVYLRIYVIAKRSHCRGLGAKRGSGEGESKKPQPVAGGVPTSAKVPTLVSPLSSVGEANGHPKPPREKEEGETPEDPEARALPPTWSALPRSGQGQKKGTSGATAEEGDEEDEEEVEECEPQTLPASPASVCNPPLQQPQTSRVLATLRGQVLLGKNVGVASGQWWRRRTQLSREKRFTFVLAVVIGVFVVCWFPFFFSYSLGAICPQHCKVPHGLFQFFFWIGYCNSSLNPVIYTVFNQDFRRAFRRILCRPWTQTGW
T1 sequence (P22909 whole entry): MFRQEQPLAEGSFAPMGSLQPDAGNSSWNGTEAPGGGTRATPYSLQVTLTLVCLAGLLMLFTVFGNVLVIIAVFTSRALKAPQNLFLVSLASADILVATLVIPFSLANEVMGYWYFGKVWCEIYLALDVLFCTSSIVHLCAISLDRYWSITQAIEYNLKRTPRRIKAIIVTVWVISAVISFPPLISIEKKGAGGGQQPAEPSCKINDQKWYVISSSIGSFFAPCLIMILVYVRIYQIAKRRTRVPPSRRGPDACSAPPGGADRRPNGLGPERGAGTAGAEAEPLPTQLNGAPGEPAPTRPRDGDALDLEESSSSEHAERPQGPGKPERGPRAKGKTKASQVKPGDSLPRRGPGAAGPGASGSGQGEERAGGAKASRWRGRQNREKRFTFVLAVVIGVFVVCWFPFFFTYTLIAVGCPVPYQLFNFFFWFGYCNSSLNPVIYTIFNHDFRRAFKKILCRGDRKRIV
Procedure, shortened: (§2)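 Rat brain membranes (native receptors): cerebral cortex for α1 with [3H]prazosin (79.2 Ci/mmol) and α2 with [3H]rauwolscine (80.5 Ci/mmol); hippocampus for 5-HT1A with [3H]8-OH-DPAT (162.9 Ci/mmol); striatum for D2 with [3H]spiperone (17.7 Ci/mmol). Radioligand competition by test drug; mean ± SE of at least three separate experiments in triplicate.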

[2] = target: T2, Adrenergic receptor alpha-2 (Rattus norvegicus) (UniProt P22086+P19328+P22909); conditions: Vas deferens
[3] = target: T3, Adrenergic receptor alpha-1 (Rattus norvegicus, UniProt P15823+P23944+P43140); experiment: Binding affinity towards Alpha-1 adrenergic receptor in rat cerebral cortex using [3H]prazosin as radioligand; assay type: tissue-based; procedure, shortened: as §2
T3 sequence (P15823 whole entry): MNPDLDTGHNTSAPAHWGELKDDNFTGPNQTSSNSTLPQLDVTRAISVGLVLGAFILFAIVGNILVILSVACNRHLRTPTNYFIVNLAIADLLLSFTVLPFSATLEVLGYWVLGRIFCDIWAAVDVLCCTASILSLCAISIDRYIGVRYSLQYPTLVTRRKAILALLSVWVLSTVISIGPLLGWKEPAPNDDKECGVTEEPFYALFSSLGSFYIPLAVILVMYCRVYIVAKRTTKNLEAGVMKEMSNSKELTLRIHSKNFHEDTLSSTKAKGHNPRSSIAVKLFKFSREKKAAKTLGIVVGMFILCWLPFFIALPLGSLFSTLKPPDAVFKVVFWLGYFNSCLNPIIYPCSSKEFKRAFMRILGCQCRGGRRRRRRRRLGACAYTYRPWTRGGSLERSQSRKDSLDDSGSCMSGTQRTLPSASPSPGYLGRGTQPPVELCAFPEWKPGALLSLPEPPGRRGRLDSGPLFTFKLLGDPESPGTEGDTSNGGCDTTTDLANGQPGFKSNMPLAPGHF
T3 sequence (P23944 whole entry): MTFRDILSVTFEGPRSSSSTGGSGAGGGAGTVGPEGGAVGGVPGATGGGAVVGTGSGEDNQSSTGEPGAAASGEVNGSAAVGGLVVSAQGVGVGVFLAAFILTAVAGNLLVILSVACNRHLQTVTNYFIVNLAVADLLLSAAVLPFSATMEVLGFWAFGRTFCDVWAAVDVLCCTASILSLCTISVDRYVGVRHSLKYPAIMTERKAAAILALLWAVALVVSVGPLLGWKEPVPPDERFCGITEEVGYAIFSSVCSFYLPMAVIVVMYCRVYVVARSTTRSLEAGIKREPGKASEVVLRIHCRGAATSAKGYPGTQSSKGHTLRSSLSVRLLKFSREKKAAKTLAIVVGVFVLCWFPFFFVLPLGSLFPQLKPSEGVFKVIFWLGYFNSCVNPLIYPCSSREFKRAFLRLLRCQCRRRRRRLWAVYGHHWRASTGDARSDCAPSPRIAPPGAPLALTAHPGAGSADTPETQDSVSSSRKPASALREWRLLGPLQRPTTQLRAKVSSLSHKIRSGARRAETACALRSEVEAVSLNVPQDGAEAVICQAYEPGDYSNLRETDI
T3 sequence (P43140 whole entry): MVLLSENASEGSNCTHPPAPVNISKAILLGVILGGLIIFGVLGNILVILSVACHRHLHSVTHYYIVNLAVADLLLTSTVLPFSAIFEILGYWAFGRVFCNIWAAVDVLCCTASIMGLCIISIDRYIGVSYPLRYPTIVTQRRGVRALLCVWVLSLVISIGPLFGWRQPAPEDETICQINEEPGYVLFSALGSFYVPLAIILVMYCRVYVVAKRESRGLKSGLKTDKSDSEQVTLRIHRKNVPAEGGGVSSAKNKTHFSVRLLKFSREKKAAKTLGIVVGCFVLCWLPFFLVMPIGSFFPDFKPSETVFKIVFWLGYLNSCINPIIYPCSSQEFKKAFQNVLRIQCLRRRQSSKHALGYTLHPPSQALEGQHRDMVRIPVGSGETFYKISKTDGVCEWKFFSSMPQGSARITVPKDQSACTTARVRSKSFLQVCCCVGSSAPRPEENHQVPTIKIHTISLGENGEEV

[4] = target: T4, Alpha-1D adrenergic receptor (Rattus norvegicus, UniProt P23944); experiment: Binding affinity towards Alpha-1D adrenergic receptor in rat brain using [3H]prazosin as radioligand; assay type: tissue-based
T4 sequence (P23944 whole entry): T3 sequence (P23944 whole entry)

[5] = target: T3, Adrenergic receptor alpha-1; experiment: pA2 values was evaluated against Alpha-1 adrenergic receptor in the isolated Rat Vas Deferens; assay type: functional, tissue-based
Procedure, shortened: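 Functional antagonism was measured in isolated tissue. Dose ratios were taken at agonist EC50 values at three antagonist concentrations, each concentration tested five times. pA2 was derived from Schild plots constrained to slope -1 and is reported as mean ± SE of n experiments.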

[6] = target: T2, Adrenergic receptor alpha-2 (Rattus norvegicus); experiment: as §1; assay type: tissue-based; procedure, shortened: as §2
[7] = target: T5, 5-hydroxytryptamine receptor 1A (Rattus norvegicus, UniProt P19327); experiment: Binding affinity towards 5-hydroxytryptamine 1A receptor in rat hypocampus membrane using [3H]8-OH-DPAT as radioligand; assay type: cell membranes; procedure, shortened: as §2
T5 sequence (P19327 whole entry): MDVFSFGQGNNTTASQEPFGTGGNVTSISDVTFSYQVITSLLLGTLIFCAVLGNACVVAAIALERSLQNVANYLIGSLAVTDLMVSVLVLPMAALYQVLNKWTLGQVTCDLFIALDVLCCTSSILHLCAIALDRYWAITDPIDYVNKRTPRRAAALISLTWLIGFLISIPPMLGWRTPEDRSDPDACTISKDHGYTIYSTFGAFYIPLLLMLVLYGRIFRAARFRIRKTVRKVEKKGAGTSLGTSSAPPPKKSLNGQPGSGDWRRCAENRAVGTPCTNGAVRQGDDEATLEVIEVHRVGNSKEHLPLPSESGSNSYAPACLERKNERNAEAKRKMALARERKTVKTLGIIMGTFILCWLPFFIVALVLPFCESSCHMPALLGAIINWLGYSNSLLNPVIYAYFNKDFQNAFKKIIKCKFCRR

D(2) dopamine receptor [8] = target: T6, D(2) dopamine receptor (Rattus norvegicus, UniProt P61169); experiment: In vitro inhibitory activity against [3H]spiperone binding to Dopamine receptor D2
[9] = target: T7, Alpha-1A adrenergic receptor (Bos taurus, UniProt P18130); experiment: Binding affinity towards Alpha-1A adrenergic receptor in bovine brain using [3H]-prazosin as radioligand
T7 sequence (P18130 whole entry): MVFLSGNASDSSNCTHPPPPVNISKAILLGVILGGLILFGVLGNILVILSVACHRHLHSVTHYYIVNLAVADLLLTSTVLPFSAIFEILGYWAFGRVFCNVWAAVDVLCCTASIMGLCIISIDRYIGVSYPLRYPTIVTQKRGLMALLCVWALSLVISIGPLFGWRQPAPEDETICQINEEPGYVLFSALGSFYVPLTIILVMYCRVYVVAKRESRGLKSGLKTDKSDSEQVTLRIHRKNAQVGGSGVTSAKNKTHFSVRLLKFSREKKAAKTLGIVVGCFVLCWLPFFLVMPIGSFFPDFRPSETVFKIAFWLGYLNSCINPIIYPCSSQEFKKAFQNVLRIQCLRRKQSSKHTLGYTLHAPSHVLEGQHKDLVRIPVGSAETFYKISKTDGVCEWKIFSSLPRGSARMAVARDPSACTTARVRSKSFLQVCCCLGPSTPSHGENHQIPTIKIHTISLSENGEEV
Procedure, shortened: (§3)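 Membranes (35-70 µg protein) from COS-7 cells transiently expressing bovine α1a, hamster α1b or rat α1d adrenoceptor. Incubated with 0.3-0.6 nM [3H]prazosin ± displacer in 50 mM Tris-HCl pH 7.4, 10 µM pargyline, 0.1% ascorbic acid, 30 min at 25 °C. Stopped with ice-cold buffer, then rapid filtration. Mean ± SE of ≥3 experiments in triplicate.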

[10] = target: T8, Alpha-1A adrenergic receptor (Rattus norvegicus, UniProt P43140); experiment: Binding affinity towards Alpha-1A adrenergic receptor in rat hippocampus (+ 10 uM) […] membrane using [3H]prazosin as radioligand; assay type: tissue-based
T8 sequence (P43140 whole entry): T3 sequence (P43140 whole entry)
Procedure, shortened: (§4)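 Native α1A site from rat hippocampus membranes pretreated with CEC, labelled with [3H]prazosin in competition binding. Mean ± SE of at least three separate experiments, each run in triplicate.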

[11] = target: T9, Alpha-1B adrenergic receptor (Rattus norvegicus, UniProt P15823); experiment: Binding affinity towards Alpha-1B adrenergic receptor in rat liver using [3H]prazosin as radioligand
T9 sequence (P15823 whole entry): T3 sequence (P15823 whole entry)

D(2) dopamine receptor [12] = target: T6, D(2) dopamine receptor; experiment: Binding affinity towards Dopamine receptor D2 in rat striatum using [3H]spiperone as radioligand; assay type: tissue-based; procedure, shortened: as §2
[13] = target: T7, Alpha-1A adrenergic receptor; experiment: Binding affinity towards Alpha-1A adrenergic receptor in bovine brain using [3H]prazosin as radioligand; procedure, shortened: as §3
[14] = target: T8, Alpha-1A adrenergic receptor; experiment: Binding affinity towards Alpha-1A adrenergic receptor in rat hippocampal membranes using [3H]prazosin as radioligand; assay type: cell membranes, Hippocampus; procedure, shortened: as §4
[15] = target: T2, Adrenergic receptor alpha-2 (Rattus norvegicus); conditions: Vas deferens; remark: listed apart in the source

T6 sequence (P61169 whole entry): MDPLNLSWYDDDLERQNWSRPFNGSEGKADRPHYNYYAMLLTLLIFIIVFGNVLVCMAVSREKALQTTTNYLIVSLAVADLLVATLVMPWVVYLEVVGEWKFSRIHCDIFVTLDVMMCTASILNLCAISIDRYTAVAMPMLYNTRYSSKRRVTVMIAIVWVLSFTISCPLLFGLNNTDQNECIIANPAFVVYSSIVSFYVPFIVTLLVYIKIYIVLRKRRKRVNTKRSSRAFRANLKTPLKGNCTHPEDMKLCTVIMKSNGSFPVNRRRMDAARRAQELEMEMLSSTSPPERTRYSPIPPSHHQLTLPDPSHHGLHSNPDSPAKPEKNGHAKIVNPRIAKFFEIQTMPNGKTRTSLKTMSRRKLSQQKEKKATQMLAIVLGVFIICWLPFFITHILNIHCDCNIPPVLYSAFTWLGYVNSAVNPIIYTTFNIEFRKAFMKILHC

Compound	Ki [1] [nM]	-Log KB [2]	Ki [3] [nM]	Ki [4] [nM]	pA2 [5]	Affinity [6] [µM]	Ki [7] [nM]	Ki (D(2) dopamine receptor [8]) [nM]	Ki [9] [nM]	Ki [10] [nM]	Ki [11] [nM]	Ki (D(2) dopamine receptor [12]) [nM]	Ki [13] [nM]	Ki [14] [nM]	-Log KB [15]
COC(=O)C1=C(C)NC(C)=C(C(=O)OCCCN2CCC(c3ccccc3)(c3ccccc3)CC2)[C@H]1c1cccc([N+](=O)[O-])c1 [NIGULDIPINE]	1611	–	–	–	–	–	–	–	–	–	–	–	–	–	–
COc1cccc(OC)c1OCCNCC1Oc2ccccc2OC1c1ccc(C)cc1 (racemic)	–	< 5	17.03	11.8	8.67	3.5	606	82.3	0.91	5.32	103	–	–	–	–
COc1cccc(OC)c1OCCNC[C@H]1Oc2ccccc2O[C@@H]1c1ccc(C)cc1	2142	< 5	121.2	191	7.59	–	1260	–	–	–	774	827	8.34	40.3	–

The remaining lines, values ahead:

Ki [1] [nM]	-Log KB [2]	Ki [3] [nM]	Ki [4] [nM]	pA2 [5]	Affinity [6] [µM]	Ki [7] [nM]	Ki (D(2) dopamine receptor [8]) [nM]	Ki [9] [nM]	Ki [10] [nM]	Ki [11] [nM]	Ki (D(2) dopamine receptor [12]) [nM]	Ki [13] [nM]	Ki [14] [nM]	-Log KB [15]	Compound
4293	< 5	9.97	6.57	8.92	–	889	–	–	–	62.6	86.5	0.35	1.76	–	COc1cccc(OC)c1OCCNC[C@@H]1Oc2ccccc2O[C@H]1c1ccc(C)cc1
14.72	–	8.72	6.26	9.13	–	7.26	–	–	–	–	123	0.62	1.29	6.29	COc1cccc(OC)c1OCCNCC1COc2ccccc2O1 (stereo not given)
